For assay [1], the system named is Mycobacterium avium. Nature of the assay: Antimycobacterial activity against Mycobacterium avium 330/80 after 14 days. Particulars: 330/80, 336 h. The class given is functional.
For assay [2], the system named is Mycobacterium kansasii. Briefly: Antimycobacterial activity against Mycobacterium kansasii 235/80 after 14 days. The assay is classed as functional. Particulars: 235/80, 336 h. The gist of the method:
(§1)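 Šula's semisynthetic medium micromethod at 37 °C, read after 7, 14 and 21 days. The 1.0 McFarland suspension was diluted 10^-4. MIC determined. 6509/96 is a clinical isolate.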

For assay [3], the system named is Mycobacterium kansasii. Briefly: Antimycobacterial activity against Mycobacterium kansasii 6509/96 after 14 days. The conditions noted are these: 6509/96, 336 h. The class given is functional. The gist of the method: as §1
Assay [4] has as its system Mycobacterium kansasii. Nature of the assay: Antimycobacterial activity against Mycobacterium kansasii 235/80 after 7 days. The class given is functional. Particulars: 235/80, 168 h. An outline of the steps:
as §1

The subject of assay [5] is Mycobacterium tuberculosis. Briefly: Antimycobacterial activity against Mycobacterium tuberculosis H37Rv 331/88 after 14 days. The assay is classed as functional. The conditions noted are these: H37Rv 331/88, 336 h.
The test system of assay [6] is Mycobacterium kansasii. Nature of the assay: Antimycobacterial activity against Mycobacterium kansasii 6509/96 after 21 days. The class given is functional. Particulars: 6509/96, 504 h. The gist of the method: as §1
In a further assay the test system is HepG2. Briefly: Cytotoxicity against human HepG2 cells after 24 hrs […]. The conditions noted are these: HepG2, 24 h. The assay is classed as cell-based.
Assay [7] can be described thus: Selectivity index, ratio of CI50 for human HepG2 cells to MIC100 for Mycobacterium tuberculosis H37Rv 331/88.
Assay [8] deals with Mycobacterium kansasii. Nature of the assay: Antimycobacterial activity against Mycobacterium kansasii 235/80 after 21 days. The class given is functional. Particulars: 235/80, 504 h. An outline of the steps: as §1
Assay [9] relates to Mycobacterium kansasii. Nature of the assay: Antimycobacterial activity against Mycobacterium kansasii 6509/96 after 7 days. The conditions noted are these: 6509/96, 168 h. The class given is functional. An outline of the steps: as §1
Assay [10] concerns Mycobacterium tuberculosis. Nature of the assay: Antimycobacterial activity against Mycobacterium tuberculosis H37Rv 331/88 after 21 days. The assay is classed as functional. Particulars: H37Rv 331/88, 504 h.
The test system of assay [11] is Mycobacterium avium. Nature of the assay: Antimycobacterial activity against Mycobacterium avium 330/80 after 21 days. The class given is functional. Particulars: 330/80, 504 h.

Structures are written as SMILES. Values after ≈ are worked out from the molar mass of the structure shown.

On to `O=C(Nc1cc(C(F)(F)F)cc(C(F)(F)F)c1)c1cccc([N+](=O)[O-])c1O`, for which the MIC in the assay with Mycobacterium avium [1] worked out at 125 µM (≈ 49.3 µg/mL); with Mycobacterium kansasii [2], 32 µM (≈ 12.6 µg/mL); against Mycobacterium kansasii [3], 32 µM (≈ 12.6 µg/mL); in the assay on Mycobacterium kansasii [4], 16 µM (≈ 6.31 µg/mL); in [5], 8 µM (≈ 3.15 µg/mL); against Mycobacterium kansasii [6] it was 32 µM (≈ 12.6 µg/mL). Besides, the MIC in the assay on Mycobacterium kansasii [8] is 32 µM (≈ 12.6 µg/mL); against Mycobacterium kansasii [9], 32 µM (≈ 12.6 µg/mL); in assay [10], 8 µM (≈ 3.15 µg/mL); against Mycobacterium avium [11] it was 125 µM (≈ 49.3 µg/mL). In the assay with HepG2, this compound returned an IC50 of 7.4 µM. Further, the “Selectivity Index” value in assay [7] is given as 0.925.
For the compound `O=C(Nc1ccc(C(F)(F)F)cc1)c1cccc([N+](=O)[O-])c1O`, the MIC with Mycobacterium avium [1] was 250 µM (≈ 81.6 µg/mL); against Mycobacterium kansasii [2], 125 µM (≈ 40.8 µg/mL); in the assay with Mycobacterium kansasii [3], 62.5 µM (≈ 20.4 µg/mL); against Mycobacterium kansasii [4], 62.5 µM (≈ 20.4 µg/mL); in [5], 32 µM (≈ 10.4 µg/mL); with Mycobacterium kansasii [6], 125 µM (≈ 40.8 µg/mL). Moreover, the minimum inhibitory concentration (MIC) amounted to 125 µM (≈ 40.8 µg/mL) in the assay with Mycobacterium kansasii [8], 62.5 µM (≈ 20.4 µg/mL) in the assay with Mycobacterium kansasii [9], 32 µM (≈ 10.4 µg/mL) in [10] and 250 µM (≈ 81.6 µg/mL) with Mycobacterium avium [11]. In the assay with HepG2, this compound gave an IC50 of 8 µM. Moreover, the “Selectivity Index” value in [7] is reported as 0.25.
Regarding `O=C(Nc1cccc(C(F)(F)F)c1)c1cccc([N+](=O)[O-])c1O`, the MIC stood at 500 µM (≈ 163 µg/mL) against Mycobacterium avium [1]; 62.5 µM (≈ 20.4 µg/mL) against Mycobacterium kansasii [2]; 250 µM (≈ 81.6 µg/mL) in the assay with Mycobacterium kansasii [3]; 32 µM (≈ 10.4 µg/mL) against Mycobacterium kansasii [4]; 32 µM (≈ 10.4 µg/mL) in assay [5]; 250 µM (≈ 81.6 µg/mL) with Mycobacterium kansasii [6]. Also, the minimum inhibitory concentration (MIC) in the assay with Mycobacterium kansasii [8] is 62.5 µM (≈ 20.4 µg/mL); in the assay on Mycobacterium kansasii [9], 125 µM (≈ 40.8 µg/mL); in [10], 32 µM (≈ 10.4 µg/mL); against Mycobacterium avium [11], 500 µM (≈ 163 µg/mL). The compound also displayed an IC50 with HepG2 of 8.9 µM. Moreover, the “Selectivity Index” value in [7] is given as 0.278.

For orientation: MIC means the lowest concentration found to suppress growth. High values mean weaker potency, low ones greater potency. Broadly, the IC50 is the concentration that gives 50% inhibition. Low values mean higher potency, high ones lower potency.

For the origin of these results see ChEMBL document CHEMBL3627671, “Novel derivatives of nitro-substituted salicylic acids: Synthesis, antimicrobial activity and cytotoxicity” (Bioorg Med Chem, 2015).
